Test results published in ChEMBL document CHEMBL1649356, “Triterpenoids from Aglaia abbreviata and their cytotoxic activities” (J Nat Prod, 2010).

Tests used:
Assay type in all cases: functional, cell-based
KB = assay: Cytotoxicity against human KB cells after 48 hrs by MTT assay
How it was run: (§1)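 Cells grown in RPMI-1640 or DMEM with 10% FBS, 5% CO2, 37 °C. Adherent cells seeded and allowed 12 h to attach before compound addition; suspension cells seeded just before addition; initial density 1 × 10^5 cells/mL. Compound at 0.1, 1, 10, 100, 500 µM, triplicate, 48 h; doxorubicin positive control. Viability by MTT; IC50 by Reed and Muench method.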

K562 = assay: Cytotoxicity against human K562 cells after 48 hrs by MTT assay; conditions: K562, 48 h; how it was run: as §1
[1] = Cytotoxicity against human MCF7/ADR cells after 48 hrs by MTT assay; conditions: NCI/ADR-RES; how it was run: as §1
MCF7 = assay: Cytotoxicity against human MCF7 cells after 48 hrs by MTT assay; conditions: MCF7, 48 h; how it was run: as §1
[2] = Cytotoxicity against human KB/VCR cells after 48 hrs by MTT assay; how it was run: as §1
SMMC-7721 = assay: Cytotoxicity against human SMMC7721 cells after 48 hrs by MTT assay; conditions: SMMC-7721, 48 h; how it was run: as §1

Structure (SMILES) | IC50 (KB) [nM] | IC50 (K562) [nM] | IC50 [1] [µM] | IC50 (MCF7) [µM] | IC50 [2] [nM] | IC50 (SMMC-7721) [nM]
CC1(C)C(=O)CC[C@]2(C)[C@H]3CC[C@@H]4[C@@H]([C@]5(C)C=CC(=O)O5)CC[C@@]4(C)[C@]3(C)CC[C@@H]12 [AGLAIABBREVIATIN A] | > 10000 | > 10000 | > 10 | > 10 | > 10000 | > 10000
CC(=O)O[C@@H]1CC[C@]2(C)[C@H]3CC[C@@H]4[C@@H]([C@]5(C)C=CC(=O)O5)CC[C@@]4(C)[C@]3(C)CC[C@H]2C1(C)C [AGLAIABBREVIATIN B] | > 10000 | > 10000 | > 10 | > 10 | > 10000 | > 10000
CC(=O)[C@H]1CC[C@]2(C)[C@@H]1CC[C@@H]1[C@@]3(C)CC[C@@H](O)C(C)(C)[C@@H]3CC[C@]12C [AGLAIABBREVIATIN C] | > 10000 | > 10000 | > 10 | > 10 | 1100 | > 10000
CC1(C)C=CC[C@@](C)([C@H]2CC[C@]3(C)[C@@H]2CC[C@@H]2[C@@]4(C)CCC(=O)C(C)(C)[C@@H]4CC[C@]23C)O1 [AGLAIABBREVIATIN D] | 1200 | 1200 | > 10 | > 10 | 960 | 2100
C=C(C/C=C/C(C)(C)O)[C@H]1CC[C@]2(C)[C@@H]1CC[C@@H]1[C@@]3(C)CCC(=O)C(C)(C)[C@@H]3CC[C@]12C [AGLAIABBREVIATIN E] | 2700 | 1800 | > 10 | > 10 | 830 | 4200
CC(=O)O[C@@H]1CC[C@]2(C)[C@H]3CC[C@@H]4[C@@H]([C@@](C)(O)CCCC(C)(C)OO)CC[C@@]4(C)[C@]3(C)CC[C@H]2C1(C)C [AGLAIABBREVIATIN F] | 600 | 460 | 5.5 | > 10 | 310 | 1400
COc1cccc2c1C(=O)c1c(O)c3c(c(O)c1C2=O)C[C@@](O)(C(=O)CO)C[C@@H]3O[C@H]1C[C@H](N)[C@H](O)[C@H](C)O1 [DOXORUBICIN] | 12 | 170 | > 10 | 0.54 | 450 | 370
